# Measured values of several laboratories.
# Compare with care: the assays were run in different laboratories.
# Target: Inhibitor of nuclear factor kappa-B kinase subunit alpha (CHUK, Homo sapiens, UniProt O15111)
# Residues used in one study (O15111 1-745): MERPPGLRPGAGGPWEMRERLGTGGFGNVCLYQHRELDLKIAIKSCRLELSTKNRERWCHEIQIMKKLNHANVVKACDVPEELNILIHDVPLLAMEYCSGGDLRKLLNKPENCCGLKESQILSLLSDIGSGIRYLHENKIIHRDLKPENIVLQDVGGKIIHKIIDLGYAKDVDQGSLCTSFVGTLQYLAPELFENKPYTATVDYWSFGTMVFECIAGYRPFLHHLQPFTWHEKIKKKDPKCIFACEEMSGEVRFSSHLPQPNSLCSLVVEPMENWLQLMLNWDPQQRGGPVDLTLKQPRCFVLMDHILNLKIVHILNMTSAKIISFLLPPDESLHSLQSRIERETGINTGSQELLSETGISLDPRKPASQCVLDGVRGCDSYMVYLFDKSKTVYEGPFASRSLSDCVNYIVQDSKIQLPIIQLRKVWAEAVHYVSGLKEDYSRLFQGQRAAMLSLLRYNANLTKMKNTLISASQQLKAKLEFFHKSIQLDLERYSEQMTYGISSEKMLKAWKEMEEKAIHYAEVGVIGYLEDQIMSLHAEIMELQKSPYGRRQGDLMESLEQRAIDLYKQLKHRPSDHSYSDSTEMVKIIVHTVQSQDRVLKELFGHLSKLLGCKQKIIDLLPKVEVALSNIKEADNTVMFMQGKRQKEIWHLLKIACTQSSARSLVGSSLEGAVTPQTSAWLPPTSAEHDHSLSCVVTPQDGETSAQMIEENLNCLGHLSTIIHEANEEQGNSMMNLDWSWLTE
SMILES,observed,action,technique,tested at,quantity,result
C[C@H]1CC[C@H](n2c3cnccc3c3cnc(Nc4ccc5c(n4)CCN(C(=O)CO)C5)nc32)CC1,cell-free assay,,,1 µM,remaining signal,76%
COc1ccc2oc(-c3ccc4nc(N)oc4c3)c/c(=N\c3ccccc3NC(=O)CCN)c2c1,binding,,,1 µM,remaining binding,94%
C#Cc1cnc(Nc2ccnc(CO)c2)nc1Nc1ccccc1S(C)(=O)=NC#N (centres unmarked),cell-free assay,,,1 µM,remaining signal,100%
CCCCC(=O)Nc1ccc(-c2ccc3ncn(CCC)c(=O)c3c2)cn1,binding,,competition with immobilised ligand,0.5 µM,remaining binding,100%
C=CC(=O)N1CCC[C@@H](n2nc(-c3ccc(Oc4ccccc4)cc3)c3c(N)ncnc32)C1,enzyme activity,inhibitor,,1 µM,inhibition,16%
COc1ccc2[nH]c3c4[nH]c5ccc(OC)cc5c4c4c(c3c2c1)C(=O)NC4=O,binding,,,1 µM,remaining binding,89%
N#Cc1ccc(NC(=O)Nc2ccccc2)cc1,cell-free assay,,competition with immobilised ligand,25 µM,remaining binding,85%
C=CC(=O)N1CCC([C@@H]2CCNc3c(C(N)=O)c(-c4ccc(Oc5ccccc5)cc4)nn32)CC1,enzyme activity,inhibitor,,1 µM,inhibition,0%
